mABHD4 FP: ABHD4 inhibitors, primary screen, biochemical, fluorescence polarization, mouse; AID 720543, 2013; (Lyso)-N-acylphosphatidylethanolamine lipase (Mus musculus), Q8VD66; inhibition, % at 8.92 µM; 370,000 tested, 0.54% active; purified mABHD4, FP-Rh probe fluorescence polarization;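 active = inhibition exceeding the mean over every tested compound plus 3 SD, cut at about 30% in these data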
Target sequence (Q8VD66 whole entry, looked up): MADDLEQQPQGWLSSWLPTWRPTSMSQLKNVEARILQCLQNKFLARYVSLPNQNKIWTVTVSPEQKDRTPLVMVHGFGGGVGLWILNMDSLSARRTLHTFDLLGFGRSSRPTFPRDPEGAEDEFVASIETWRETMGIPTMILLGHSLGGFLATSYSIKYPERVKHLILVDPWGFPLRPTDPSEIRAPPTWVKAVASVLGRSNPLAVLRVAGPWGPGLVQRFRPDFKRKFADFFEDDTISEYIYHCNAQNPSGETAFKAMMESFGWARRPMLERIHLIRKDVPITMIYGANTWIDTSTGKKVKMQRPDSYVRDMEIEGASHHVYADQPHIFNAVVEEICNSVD
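Material: mouse ABHD4 enzyme, wild type; Benchmarks: S159A mutant high control, sample median low control; Buffer or medium: HEPES pH 7.0, NaCl, Pluronic buffer; Signal: fluorescence polarization; Read-out: percent inhibition of probe binding, normalized to plate controls; Timing: pre-incubation 45 min, probe exposure 60 min, at 25 °C; Dosing: 8.92 µM, single dose.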
HTRA1 inh: HTRA1 serine protease inhibitors, primary screen, biochemical, fluorescence polarization, HTS. inhibition, % at 5.96 µM. 340,000 tested, 0.5% active. recombinant HTRA1, FP-rhodamine activity-based probe; in the data active = inhibition above about 36%
TCR-CD3 inh: inhibitors of human TCR-CD3 interaction, primary screen, biochemical, fluorescence, TAMRA-labeled TCR probe | 360,000 tested, 0.37% active | AID 651800, 2012 | T-cell receptor (TCR) | inhibition, % at 9.4 µM; in the data active = inhibition above about 19%;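 also: recombinant mutant TCR 2C K166C tagged with TAMRA read by polarization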
DDE Tn6 FP inh: inhibitors of Tn6 peptide binding to fibrin DD(E), primary screen, biochemical, fluorescence polarization, human fibrin, Tn6 probe; Fibrin DD(E) TRITC-Tn6 fluorescence polarization displacement; 370,000 tested, 0.21% active; inhibition, % at 8.3 µM;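 active = inhibition above a per-campaign cutoff: mean of compounds within control limits plus 3 SD, cut at about 15% in these data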
Tn7 DDE FP: inhibitors of Tn7 peptide binding to fibrin DD(E), primary screen, biochemical, fluorescence polarization, human fibrin, Tn7 probe | Fibrinogen beta chain (Homo sapiens), P02675 | FP displacement of FITC-Tn7 peptide from fibrin DD(E); 0% = median of compound wells per plate | inhibition, % at 8.3 µM | 370,000 tested, 0.13% active | AID 720508, 2013;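 active = inhibition above the mean of compounds falling within the control limits plus 3 SD of them, cut at about 14% in these data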
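Assay system: Human fibrin DD(E) protein | Medium: Tris buffer with calcium and detergent, pH 7.8 | Reagent: 0.1 µM fluorescent Tn7 | Compound dosing: Single point at 8.3 µM | Times: 10 min preincubation, 3 h with tracer, room temperature | Detection: Fluorescence polarization of the labelled Tn7 tracer | Controls: Aha-Tn7 high control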
mABHD4 conf: ABHD4 inhibitors, retest, confirmation, biochemical, fluorescence polarization, mouse; purified mABHD4, FP-Rh probe fluorescence polarization; 1,800 tested, 55% active; shares compounds with mABHD4 FP; inhibition, % at 8.92 µM;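 active = mean inhibition across replicates above the hit cutoff set in the primary screen, cut at about 30% in these data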
Numbers stand for hits; . = inactive; / = no result shown; + = active, no number; ! = a repeat was not active. Sampled rows, rich in hits. Any-hit rate of the full collection: about 1.3%.

SMILES	mABHD4 FP	HTRA1 inh	TCR-CD3 inh	DDE Tn6 FP inh	Tn7 DDE FP	mABHD4 conf
COc1ccc(S(=O)(=O)N(C)C[C@H]2Oc3c(NC(=O)c4ccncc4)cccc3C(=O)N([C@H](C)CO)C[C@@H]2C)cc1	.	.	.	.	.	/
O=C1NN(c2cccc(Br)c2)C(=O)/C1=C\c1ccc(O)cc1	37	.	.	.	.	41
CN(C)c1ccc(N=Nc2ccc(S(=O)(=O)O)cc2)c2ccccc12	56	.	.	.	.	60
COc1cc(/C=N/Nc2nc3ccccc3[nH]2)cc(OC)c1O	38	.	.	.	.	.
CCCCCN=C(N)N/N=C/c1c[nH]c2ccc(OC)cc12	40.7	.	.	.	.	53.8
C1=CC2c3ccccc3NC(c3ccncc3)C2C1 (stereo unspecified)	50	.	.	.	.	64
COc1ccc(/C=C(\C#N)C(=O)NCC2CCCO2)cc1OC (stereo unspecified)	.	.	.	.	.	/
Cc1cc(NC(=O)CCC(=O)N(Cc2ccco2)C(C(=O)NC2CCCC2)c2ccc(F)cc2)no1 (stereo unspecified)	.	.	.	.	.	/
Cc1ccc(C2NC(=O)c3n[nH]c(C)c32)cc1 (stereo unspecified)	.	/	.	.	.	/
COc1ccccc1/C=N/NC(=O)c1cc2c(OC)c(OC)ccc2[nH]1	.	.	.	.	.	/
CCOC(=O)NC1(NCC(C)C)Oc2ccccc2O1	33	.	.	.	.	.
CCOc1cc(/C=C2/C(=O)NN(c3cccc(Cl)c3)C2=O)ccc1O	36	.	.	.	.	38
CCOc1ccc(S(=O)(=O)N(C(=O)c2ccco2)c2cc3sc(=O)oc3c3ccccc23)cc1	42.1	.	.	.	.	.
O=c1nc2s/c(=C\c3ccc(-c4ccccc4[N+](=O)[O-])o3)c(=O)n2nc1-c1ccccc1	39.6	.	.	.	.	33.5
COc1ccc(CCNC(=O)c2ccccc2NS(=O)(=O)c2cc(C(=O)O)ccc2OC)cc1	33.3	.	.	.	.	.
CCCC(=O)Nc1nc(C)c(-c2csc(Nc3cc(OC)ccc3OC)n2)s1	31.6	.	.	.	.	57.8
Cc1c(NC(=O)C(C)N2C(=O)C3CCCCC3C2=O)c(=O)n(-c2ccccc2)n1C (stereo unspecified)	.	.	.	.	.	/
O=C(CN1CCN(c2ccc(O)cc2)CC1)Nc1ccccc1C(=O)NCCc1ccccc1	32	.	.	.	.	.
Cc1ccc(C(=O)O)cc1-c1ccc(/C=C2\SC(=O)N(CC(=O)Nc3ccccc3)C2=O)o1	.	.	.	.	.	/
COc1ccc2cc(C(N)=O)/c(=N\NC(=O)c3ccccc3)oc2c1	.	.	.	.	.	/
O=C(NCc1ccccn1)C1CCN(S(=O)(=O)c2ccccc2C(F)(F)F)CC1	.	.	.	.	.	/
CCCC1=Nc2cc(C(=O)N3CCCC3)ccc2Sc2ccc(C)cc21	31.9	.	.	.	.	.
CC(C)n1cnc2c(NCc3ccccc3)cc(Cc3ccc(F)cc3)cc21	31	.	.	.	.	.
COc1ccc(N=Nc2cc(C)c(O)c(CN3CCCCC3)c2)cc1	.	.	.	.	.	/
CCOc1ccc(S(=O)(=O)N(C)CC(=O)NCc2ccco2)cc1	.	.	.	.	.	/
SMILES	mABHD4 FP	HTRA1 inh	TCR-CD3 inh	DDE Tn6 FP inh	Tn7 DDE FP	mABHD4 conf
Cc1cccc(OCCC(=O)Nc2ccc(N3CCOCC3)cc2N2CCOCC2)c1	35	.	.	.	.	.
Cc1occc1C(=O)NCCCCNC(=O)c1ccoc1C	.	.	.	.	.	/
Cc1ccc(S(=O)(=O)N(C)c2ccc3ccccc3c2)cc1	.	.	.	.	.	/
Cc1nn(Cc2ccccc2)c2c1C(c1ccc(Cl)cc1)C(C#N)=C(N)O2 (stereo unspecified)	34.2	.	.	.	.	.
COc1cc(/C=N/NC(=O)[C@H](Cc2c[nH]c3ccccc23)NC(=O)OCC(C)C)cc([N+](=O)[O-])c1O	41	.	.	.	.	49
CC(c1nc2ccccc2[nH]1)N(C(=O)C1=NNC(=O)CC1)c1ccccc1 (stereo unspecified)	.	/	.	.	.	/
Cc1ccc(C2C(C#N)=C(N)Oc3nc(-c4ccccc4)[nH]c32)o1 (stereo unspecified)	.	.	.	.	.	/
CC(C)CCNC(=O)C1CCN(S(=O)(=O)c2ccc3c(c2)CC(C)N3C(=O)C2CC2)CC1 (stereo unspecified)	.	.	.	.	.	/
COc1ccc(N=C2NC(=O)/C(=C/c3ccco3)S2)cc1	33.1	.	.	.	.	.
CCOC(=O)/C(=N\Nc1ccccc1)P(=O)(c1ccccc1)c1ccccc1	29.8	.	.	.	.	.
Cc1ccccc1NC(=O)Cc1nc(COC(=O)CCc2ccccc2)cs1	52.6	.	.	.	.	48.2
Oc1c(CN2CCOCC2)ccc2ccccc12	.	.	.	.	.	/
CC(C)(C)c1cc(NCc2ccccn2)n2ncc(-c3ccc(Cl)cc3)c2n1	.	.	.	.	.	/
C/C(=N\NC(=O)CSc1nc2ccccc2o1)c1ccc(O)cc1	.	.	.	.	.	/
O=C(/C=C/c1ccco1)c1cccnc1	36.1	.	.	.	.	.
O=C(c1cccc(C(F)(F)F)c1)N1CCC2(CC1)NCCc1[nH]cnc12	.	.	.	.	.	/
Cc1ccc(C)c(S(=O)(=O)/N=C2\C=C(NS(=O)(=O)c3ccccc3)C(=O)c3ccccc32)c1	46	.	.	.	.	58
CN(C1(C)CCS(=O)(=O)C1)S(=O)(=O)c1cccc([N+](=O)[O-])c1 (stereo unspecified)	.	.	.	.	.	/
CCn1c(=O)c(=O)[nH]c2cc(C(=O)NC3CC3)ccc21	.	.	.	.	.	/
CN(C)CCOc1ccc(-c2c(-c3ccsc3)sc3ccccc23)cc1	33.6	.	.	.	.	38.8
CCN(CC)S(=O)(=O)c1ccc2c(c1)NC(=O)C1CCCN21 (stereo unspecified)	31	.	.	.	.	44
COc1ccc(CN(C(=O)c2oc3cc(C)ccc3c2C)C2CCS(=O)(=O)C2)cc1OC (stereo unspecified)	.	.	.	.	.	/
O=C(Nc1ccc2[nH]ncc2c1)c1ccccc1Br	.	.	.	.	.	/
COc1ccc(-c2sc3cc4c(cc3c2C#CC2(N)CCCCC2)OCO4)cc1	32	.	.	.	.	30
COc1ccc2c(c1)Sc1ccccc1N2	40.5	.	.	.	.	.
